Results gathered from unrelated publications.
Compare with care: the assays were run in different laboratories.
Tmem97: Sigma intracellular receptor 2 (Tmem97, Rattus norvegicus, UniProt Q5U3Y7)
MTNR1A: Melatonin receptor type 1A (MTNR1A, Homo sapiens, UniProt P48039)
FLT3: Receptor-type tyrosine-protein kinase FLT3 (FLT3, Homo sapiens, UniProt P36888)
F2 trypsin-like site: Prothrombin, trypsin-like site (F2, Bos taurus, UniProt P00735)
HTR2C: 5-hydroxytryptamine receptor 2C (HTR2C, Homo sapiens, UniProt P28335)
CYP51: Sterol 14-alpha demethylase (CYP51, Trypanosoma cruzi, UniProt Q7Z1V1)

SMILES	target	assay	setting	endpoint	result
O=C(NCCN1CCCCC1)c1cc(Br)ccc1O	Tmem97	ligand displacement, radioligand	cell membranes	Ki	> 10 µM
COc1cccc2c1CCN(C(=O)c1cncn1C)C2	MTNR1A	cAMP, agonist, luciferase		EC50	0.0227 µM
Cc1ccc(C(=O)Nc2ccc(Oc3cc4cnn(C)c4cc3-c3cn[nH]c3)c(F)c2)c(=O)n1-c1ccc(F)cc1	FLT3	enzyme activity, inhibitor, radiometric		IC50	0.031 µM
COc1cccc2c1CCN(C(=O)c1cc(=O)n(C)cc1Br)C2	MTNR1A	cAMP, agonist, luciferase		EC50	0.0963 µM
COc1ccc2c(ccn2CCCCN2Cc3cc(OC)c(OC)cc3C2)c1	Tmem97	ligand displacement, radioligand	cell membranes	Ki	0.00891 µM
Cn1cc(C[C@@H](N)C(=O)O)c2ccccc21	Dihydrofolate reductase (DHFR, Homo sapiens, UniProt P00374)	enzyme activity, inhibitor	pH 7	Ki	810 µM
CCC(=O)NC1Cc2ccccc2C(c2ccccc2)C1 (centres unmarked)	MTNR1A	β-arrestin recruitment, agonist		EC50	0.759 µM
COC(=O)c1cc(Cn2ccc(C(C)=O)n2)c(C)s1	MTNR1A	cAMP, agonist, luciferase		EC50	0.0749 µM
COc1ccc2[nH]cc(CCNC(C)=O)c2c1I	MTNR1A	GTPγS binding, agonist, radiometric	cell membranes	EC50	0.112 µM
COC(=O)c1cccc(-c2cccc(Nc3nccc(NC4CCCCC4)n3)c2)c1	FLT3	enzyme activity, inhibitor		IC50	13.3 µM
Cc1cnc(-c2ccc(-c3ccc(NC(=O)Nc4c(F)cc(F)cc4F)cc3F)c3c2C(=O)NC3)[nH]1	Aurora kinase C (AURKC, Homo sapiens, UniProt Q9UQB9)	binding, competition with immobilised ligand		Kd	0.0011 µM
CC(C)(C)[C@H](NC(=O)[C@H](CCCNC(=N)N)NC(=O)Cc1ccc(CNC(=N)N)cc1)C(=O)N[C@@H](CCONC(=N)N)C(=O)NCc1ccc(C(=N)N)cc1	F2 trypsin-like site	enzyme activity, inhibitor	pH 8	Ki	9.6 µM
COCC(CNC(C)=O)c1cccc2ccc(OC)cc12 (centres unmarked)	MTNR1A	β-arrestin recruitment, agonist		EC50	0.00309 µM
COc1ccc2ccn(CCCCN3CCc4cc(OC)c(OC)cc4C3)c2c1	Tmem97	ligand displacement, radioligand	cell membranes	Ki	0.00868 µM
CCOc1ccc(CNc2cccnc2)cc1	MTNR1A	cAMP, agonist, luciferase		EC50	0.0635 µM
O=C(NCCN1CCCCC1)c1ccc(OCCF)c(Br)c1	Tmem97	ligand displacement, radioligand	cell membranes	Ki	0.0428 µM
CC(C)Nc1ccnc(Nc2ccc(-c3ccccc3)cc2)n1	FLT3	enzyme activity, inhibitor		IC50	15 µM
CCCN1CCN(c2ccc(-c3cncc(Cl)c3N3CCC4(CCNC4=O)CC3)cc2)CC1	Myotonin-protein kinase (DMPK, Homo sapiens, UniProt Q09013)	cell-free assay	lysate	Kd	18.4 µM
C[C@@H]1Cc2ccccc2N1C(=O)NCCCCN(C)[C@@H]1Cc2cccc3[nH]c(=O)n(c23)C1	HTR2C	ligand displacement, radioligand		Ki	> 10 µM
O=C(NCCc1cccc2ccccc12)C1CCC1	MTNR1A	cAMP, agonist, TR-FRET		EC50	1.66 µM
O=C(Nc1ccc(Sc2ccc([N+](=O)[O-])cc2)cc1)O[C@H](Cn1ccnc1)c1ccc(Cl)cc1	CYP51	binding		Kd	0.162 µM
Nc1nc(NCc2ccc(Oc3ccccc3)cc2)nc(-c2c(F)cccc2CO)n1	MTNR1A	cell-free assay, radioligand		Ki	5.9 µM

SMILES	target	assay	setting	endpoint	result
COc1ccc2c(c1)N(Cc1cccc3[nH]ccc13)CCO2	MTNR1A	cAMP, agonist, luciferase		EC50	0.0208 µM
CC(C)Nc1ccnc(Nc2cccc(C(C)(C)C)c2)n1	FLT3	enzyme activity, inhibitor		IC50	17.2 µM
CCOC(=O)c1nc(N(C)CCc2cnccn2)ccc1Br	MTNR1A	cAMP, agonist, luciferase		EC50	0.0294 µM
CC(C)(C)[C@H](NC(=O)[C@H](CCCNC(=N)N)NC(=O)Cc1ccc(CNC(=N)N)cc1)C(=O)N[C@@H](CCCNC(=N)N)C(=O)NCc1ccc(C(=N)N)cc1	F2 trypsin-like site	enzyme activity, inhibitor	pH 8	Ki	20 µM
Cc1cc(Nc2cc3ncccc3c(N[C@@H]3C[C@H]4CC[C@@H](C3)N4CCC#N)n2)n[nH]1	Ephrin type-B receptor 6 (EPHB6, Homo sapiens, UniProt O15197)	binding, competition with immobilised ligand		Kd	2 µM
c1cc(Nc2nccc(NC3CCCCC3)n2)cc(-c2cc[nH]n2)c1	FLT3	enzyme activity, inhibitor		IC50	0.096 µM
COc1cc2c(CCNC(C)=O)c[nH]c2cc1I	MTNR1A	β-arrestin recruitment, agonist		EC50	0.00525 µM
COc1ccc2c(c1)N(Cc1cc(=O)c(OC)co1)CCO2	MTNR1A	cAMP, agonist, luciferase		EC50	0.00056 µM
COC(=O)[C@H](C)Nc1ccnc(Nc2cccc(-c3cccnc3)c2)n1	FLT3	enzyme activity, inhibitor		IC50	> 22 µM
Cc1cc2nc3c(=O)[nH]c(=O)nc-3n(C[C@H](O)[C@H](O)[C@H](O)COP(=O)(O)OP(=O)(O)OC[C@H]3O[C@@H](n4cnc5c(N)ncnc54)[C@H](O)[C@@H]3O)c2cc1C	BMP-2-inducible protein kinase (BMP2K, Homo sapiens, UniProt Q9NSY1)	binding	lysate	Kd	0.031 µM
c1cncc(-c2cccc(Nc3nccc(NC4CCCC4)n3)c2)c1	FLT3	enzyme activity, inhibitor		IC50	0.013 µM
COc1ccc(CNc2cccnc2)cc1Br	MTNR1A	cAMP, agonist, luciferase		EC50	0.049 µM
COc1ccc2ncn(CCNC(C)=O)c2c1	MTNR1A	GTPγS binding, agonist, radiometric	cell membranes	EC50	2.19 µM
O=C(O[C@H](Cn1ccnc1)c1ccccc1)c1ccc(-c2ccccc2)cc1	CYP51	binding		Kd	0.046 µM
COc1cccc(-c2cccc(Nc3nccc(NC(C)C)n3)c2)c1	FLT3	enzyme activity, inhibitor		IC50	6.97 µM
CCCCN1CCN(C2CCCCC2)CC1	Tmem97	ligand displacement, radioligand	cell membranes	Ki	0.0652 µM
CCc1nc2cc(OCCCCN3CCC(c4cccc(Cl)c4Cl)CC3)ccc2s1	HTR2C	cell-free assay, radioligand		Ki	0.21 µM
CC(C)c1ccc(NC(=O)O[C@H](Cn2ccnc2)c2ccc(F)cc2)cc1	CYP51	binding		Kd	0.032 µM
CC(C)(C)[C@H](NC(=O)[C@H](CCONC(=N)N)NC(=O)Cc1ccc(CN)cc1)C(=O)N[C@@H](CCONC(=N)N)C(=O)NCc1ccc(C(=N)N)cc1	F2 trypsin-like site	enzyme activity, inhibitor	pH 8	Ki	25 µM
O=C(NCCCn1ccnc1)O[C@@H](Cn1ccnc1)c1ccc(F)cc1	CYP51	binding		Kd	0.087 µM
Fc1ccc(Nc2nccc(NC3CCCCC3)n2)cc1	FLT3	enzyme activity, inhibitor		IC50	3.3 µM
O=C(O)CNC(=O)C(=O)O	Glutamate dehydrogenase 1, mitochondrial (GLUD1, Bos taurus, UniProt P00366)	binding, NMR		Kd	10000 µM
